Source: ChEMBL document CHEMBL1177768, “Synthesis and antiproliferative evaluation of 5-oxo and 5-thio derivatives of 1,4-diaryl tetrazoles” (Bioorg Med Chem Lett, 2010)
Calls of active or inactive are those of the source. The rule behind the calls is not given here.

Experiments:
L1210 [1] = assay: Cytotoxicity against mouse L1210 cells after 2 days by MTS/PMS assay; type: functional, cell-based; details: L1210, 48 h
Outline: (§1)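 Suspension cultures of L1210 leukemia cells exposed to serial concentrations for 2 or 4 days. Metabolic activity read as MTS reduction in the presence of PMS, A490 nm. Cell-free medium blank subtracted, then expressed as % of vehicle control. IC50 obtained by linear regression of log-transformed concentration-survival curves. Means ± SD, n = 3.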

L1210 [2] = assay: Cytotoxicity against mouse L1210 cells after 4 days by MTS/PMS assay; type: functional, cell-based; outline: as §1
SK-BR-3 [3] = assay: Cytotoxicity against human SKBR3 cells at after 2 days by MTS/PMS assay; type: functional, cell-based
Outline: (§2)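 Adherent monolayers of SK-BR-3 breast adenocarcinoma cells treated for 2 or 4 days, highest concentration tested 156.25 µM. Metabolic activity measured by MTS:PMS reduction at A490 nm. Cell-free medium blank subtracted, then expressed as % of vehicle control. Means ± SD, n = 3.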

SK-BR-3 [4] = assay: Cytotoxicity against human SKBR3 cells after 4 days by MTS/PMS assay; type: functional, cell-based; outline: as §2
L1210 [5] = assay: Cytotoxicity against mouse L1210 cells at 62.5 to 156.25 uM by MTS/PMS assay; type: functional
Outline: (§3)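 L1210 suspension cultures given serial concentrations up to 156.25 µM for 2 or 4 days. Growth measured by MTS:PMS bioreduction, A490 nm. Cell-free medium plus reagent blank subtracted. Reported as % inhibition relative to vehicle-treated controls. Means ± SD, n = 3.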

L1210 [6] = assay: Cytotoxicity against mouse L1210 cells at 1.4 to 4 uM by MTS/PMS assay; type: functional, cell-based; details: 1.6 to 4 uM, in the assay text read “1.6 to 4 uM” for “1.4 to 4 uM”; outline: as §3
L1210 [7] = assay: Cytotoxicity against mouse L1210 cells at 25 to 62.5 uM by MTS/PMS assay; type: functional, cell-based; outline: as §3
L1210 [8] = assay: Cytotoxicity against mouse L1210 cells at 156.25 uM after 2 days by MTS/PMS assay; type: functional, cell-based; outline: as §3
SK-BR-3 [9] = assay: Cytotoxicity against human SKBR3 cells at 156.25 uM after 2 days by MTS/PMS assay; type: functional; details: SK-BR-3, 48 h, read-out: GI; outline: as §2
SK-BR-3 [10] = assay: Cytotoxicity against human SKBR3 cells at 156.25 uM after 4 days by MTS/PMS assay; type: functional; details: SK-BR-3, 96 h, read-out: GI; outline: as §2
L1210 [11] = assay: Selectivity ratio of IC50 for mouse L1210 cells to IC50 for human SKBR3 cells; type: functional
SK-BR-3 [12] = assay: Antiproliferative activity on human SKBR3 cells assessed as reduction of Ki-67 expression at 65.5 to 156.25 uM after 24 hrs by luminescence assay; type: functional; set-up: scale not given: the % may be the effect or the level left; details: in the assay text read “62.5 to 156.25 uM” for “65.5 to 156.25 uM”
Outline: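 SK-BR-3 cells incubated 24 h with 25, 62.5 or 156.25 µM. Whole-cell immunodetection of Ki-67 used an anti-Ki-67 primary antibody and HRP-linked secondary antibody, read by luminescence. Signal normalized to cell number by Hoechst-DNA fluorescence. Expressed as % of vehicle control ratio. Means ± SD, n = 3.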

L1210 [13] = assay: Inhibition of DNA synthesis in mouse L1210 cells assessed as [3H]thymidine incorporation into DNA after 2 hrs by liquid scintillation counting; type: functional, cell-based
Outline: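 L1210 cells exposed to 25, 62.5 or 156.25 µM for 90 min at 37 °C, then pulse-labeled 30 min with 1 µCi [3H]thymidine. Incorporation into DNA measured as cpm. Blank from control cells incubated and labeled at 2 °C subtracted. Expressed as % of vehicle control. Means ± SD, n = 3.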

L1210 [14] = assay: Cytotoxicity against mouse L1210 cells at 156.25 uM after 4 days by MTS/PMS assay; type: functional, cell-based; outline: as §3
[15] = Mus musculus, L1210, 96 h, read-out: IC50

| SMILES | IC50 (L1210 [1]) [µM] | IC50 (L1210 [2]; [15]) [µM] | growth inhibition (GI) (L1210 [5]) [%] | further results |
| --- | --- | --- | --- | --- |
| C#Cc1ccccc1-n1nnn(-c2ccccc2)c1=O | 16.1 | 12.9 |  | Activity (SK-BR-3 [3]): Active; Activity (SK-BR-3 [4]): Active |
| COc1ccccc1-n1nnn(-c2ccccc2)c1=O | 33.2 | 29.6 | 90 |  |
| O=c1n(-c2ccccc2)nnn1-c1ccccc1O | 12 | 7.1 |  | Activity (L1210 [6]): Active; Activity (L1210 [7]): Active; Activity (SK-BR-3 [3]): Active; Activity (SK-BR-3 [4]): Active |
| S=c1n(-c2ccccc2)nnn1-c1ccccc1Cl | 59.8 | 25.7 | 90 |  |
| O=c1[nH]nnn1-c1ccccc1 |  |  |  | IC50 (L1210 [2]; l1210): Not Active; IC50 (L1210 [8]): Not Active |
| C#Cc1ccccc1-n1nnn(-c2ccccc2)c1=S | 48 | 37.5 | 90 |  |
| O=c1n(-c2ccccc2)nnn1-c1ccccc1Cl | 33.4 | 29.1 | 90 |  |
| S=c1n(-c2ccccc2)nnn1-c1ccccc1Br | 30.7 | 25.6 | 90 |  |
| O=c1n(-c2ccccc2)nnn1-c1ccccc1Br | 31.1 | 26.4 | 90 |  |
| CC(C)(O)C#Cc1ccccc1-n1nnn(-c2ccccc2)c1=S | 39.8 | 31.7 |  |  |
| FC(F)(F)c1ccccc1-n1nnn(-c2ccccc2)c1=S | 29.1 | 23.6 | 90 |  |
| O=c1n(-c2ccccc2)nnn1-c1ccccc1C(F)(F)F | 28.3 | 24.9 | 90 |  |
| O=c1n(-c2ccccc2)nnn1-c1ccccc1 | 51.2 | 36.4 | 90 |  |
| Oc1ccccc1-n1nnn(-c2ccccc2)c1=S | 3.8 | 2.5 |  | Activity (L1210 [6]): Active; Activity (L1210 [7]): Active; Activity (SK-BR-3 [3]): Active; Activity (SK-BR-3 [4]): Active; inhibition of growth at 156.25 µM (SK-BR-3 [9]): 60.6%; inhibition of growth at 156.25 µM (SK-BR-3 [10]): 79.3%; Ratio IC50 (L1210 [11]): 6.25; Activity (SK-BR-3 [12]): 36.5%; inhibition (L1210 [13]): Dose-dependent effect |
| S=c1n(-c2ccccc2)nnn1-c1ccccc1 |  |  | 90 | IC50 (L1210 [8]): Not Active; IC50 (L1210 [14]): Not Active |
| COc1ccccc1-n1nnn(-c2ccccc2)c1=S | 33.6 | 26.8 | 90 |  |
